Laboratory results: publication PMC10793424 (bioRxiv, 2024)
Like-named read-outs stand apart in the source and are kept apart here.

Experiments:
[1] = in vivo; settings: male, CD-1, mouse, sc, 3 mg/kg
[2] = tested on: PTH secretion from parathyroid glands; experiment: Ex vivo parathyroid gland culture: PTH secretion and Ca2+ set-point; type: cell-based, mouse
Outline: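 Glands from 4-week-old wild-type C57/B6 mice, incubated sequentially with rising test compound (0.01 nM–50 µM) at 0.75 mM [Ca2+]e for dose-response. For set-point, 50 or 500 nM compound under rising [Ca2+]e. PTH secretion rate per gland per hour was normalized between vehicle basal rate (0.5 mM) and rate at 3.0 mM. Set-point is the [Ca2+]e suppressing 50% of Ca-suppressible secretion. n = 8 gland groups, mean ± SEM.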

[3] = tested on: serum PTH; experiment: Serum PTH after subcutaneous injection; type: in vivo, C57/B6 mice; settings: WT B6 mice
Outline: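 Wild-type B6 mice given subcutaneous injections. Serum PTH was followed over 8 h after 1 mg/kg or 10 mg/kg. Dose comparison used serum PTH sampled 30 min after injection at several doses. n = 10 mice per dose, n = 5 at 10 mg/kg. Reference compound doses were corrected for molecular weight to match molar amounts. Unpaired Student's t-test.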

[4] = for duration of significantly lowered serum calcium / lowest level of serum calcium: 3 mg/kg subcutaneous; for lowest level of serum calcium: from 2.2 mM
[5] = plasma, 3 mg/kg subcutaneous, CD-1 mice
[6] = 1 mg/kg (3.1 µmol/kg, equimolar) subcutaneous

Compound | Cmax [1] [ng/mL] | calcium set point for PTH secretion ([2]; PAM at 50 nM, vehicle 1.47 mM) [mM] | calcium set point for PTH secretion ([2]; PAM at 500 nM, vehicle 1.5 mM) | suppression of PTH secretion (serum PTH) [3, 6] | suppression of PTH secretion (serum PTH) ([3]; 10 mg/kg (31 µmole/kg) subcutaneous) | duration of significantly lowered serum calcium [4] | lowest level of serum calcium [4] [mM] | Cmax [5] [nM] | time of Cmax [5] [min] | IC50 ([2]; Mus musculus, read-out: IC50 in suppressing PTH secretion) [nM] | hypocalcemic action ([4]; 3.1 µmol/kg (~1 mg/kg) subcutaneous)
C[C@@H](NCCCc1cccc(C(F)(F)F)c1)c1cccc2ccccc12 [cinacalcet] | 58.9 | 1.23 | ~ 0.94 mM | less effective | fully suppress | more than 8 hrs | 1.7 | 150 | 15 |  | 
C[C@@H](N[C@H]1CCN(c2ccc(CC(=O)O)cc2)C1)c1cccc2ccccc12 [evocalcet] |  | 1 | 0.76 mM | fully suppress |  | more than 8 hrs | 1.6 |  | 60 | 998 | particularly robust
